Source: PubChem BioAssay (several laboratories)
APJ agonist = APJ receptor agonism; CHO-K1 APJ PathHunter beta-arrestin, luminescence; 0% DMSO wells, 100% apelin; activation, % at 20 µM; actives 0.11% (n = 330,000); AID 2520;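 active = activation more than six SD over the plate average, tested at 20 µM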
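Material: CHO-K1 APJ beta-arrestin complementation cell line; Input: cell density 1000 per well; Incubation: compound stimulation 90 min at 25 °C, detection 60 min; Signal: luminescence from split beta-galactosidase complementation, Galacton Star/Emerald II substrate; Controls: DMSO-only wells as negative, 10 nM Apelin-13 as positive control.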
Beta2AR agonist = human beta-2 adrenergic receptor agonism by FAP | response, % (test concentration not listed) | AID 504454 | actives 0.43% (n = 340,000) | Am2.2-beta2AR cells, FAP receptor internalization, flow cytometry | P07550;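 active = response above a set limit, near 3 SD of response in nonfluorescent compounds, cut at about 42% in these data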
APJ antag = antagonists of human APJ apelin receptor; P35414; CHO-K1 APJ beta-arrestin complementation, luminescence; inhibition, % at 20 µM; actives 0.32% (n = 330,000);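 active = inhibition above about 40% at 20 µM, limit read from the data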;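 also: cells challenged with 10 nM apelin-13 agonist together with compound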
CXCR6 block = CXCR6 (human) receptor inhibition; O00574; actives 0.36% (n = 360,000); CHO-K1 PathHunter CXCR6 beta-arrestin, luminescence; inhibition, % at 20 µM; AID 602244; in the data active = inhibition above about 34%, passing the limit was not always enough;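 also: antagonist mode with CXCL16 agonist at 10 nM final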
CCR6 antag = CCR6 (human) receptor antagonism; CHO-K1 CCR6 PathHunter beta-arrestin, luminescence, CCL20-stimulated; inhibition, % at 20 µM; actives 0.49% (n = 340,000);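 active = compounds whose inhibition of the agonist-driven luminescence signal at 20 µM reaches about 50%, limit read from the data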;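 also: cells stimulated with CCL20 at 14 nM final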
EBI2 antag = blocks human EBI2 receptor beta-arrestin signaling; actives 0.81% (n = 360,000); EBI2 beta-arrestin recruitment, luminescence, 7a,25-OHC stimulated; inhibition, % at 5 µM; in the data active = inhibition above about 38%;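 also: enzyme fragment complementation signal reports receptor beta-arrestin coupling in cells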
Target sequence (P32249 whole entry, looked up, the tested form may be a part): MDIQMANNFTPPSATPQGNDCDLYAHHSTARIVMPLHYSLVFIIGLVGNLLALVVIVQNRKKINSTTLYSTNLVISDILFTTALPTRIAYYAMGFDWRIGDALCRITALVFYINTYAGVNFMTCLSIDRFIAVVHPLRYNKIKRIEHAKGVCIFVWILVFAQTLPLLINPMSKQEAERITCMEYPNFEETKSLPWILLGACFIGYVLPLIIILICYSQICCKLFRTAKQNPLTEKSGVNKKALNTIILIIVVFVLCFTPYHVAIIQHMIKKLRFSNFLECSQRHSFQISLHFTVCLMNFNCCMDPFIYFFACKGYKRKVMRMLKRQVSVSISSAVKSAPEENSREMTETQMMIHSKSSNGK
CXCR6 confirm = CXCR6 antagonism confirmation, single concentration | shares compounds with CXCR6 block | CHO-K1 CXCR6 PathHunter beta-arrestin, luminescence | inhibition, % at 20 µM | actives 65% (n = 700) | AID 602409;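 active = mean inhibition over four retests above 40%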;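 also: receptor stimulated with 10 nM CXCL16 agonist; beta-galactosidase fragment complementation upon beta-arrestin recruitment to receptor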
EBI2 conf = EBI2 (human) antagonism, single concentration confirmation. shares compounds with EBI2 antag. EBI2 beta-arrestin luminescence, 7a,25-OHC antagonism. inhibition, % at 5 µM. actives 29% (n = 2,400). AID 651997;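 active = inhibition of at least 50%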
EBI2 ag = counter-screen for EBI2 antagonists: EBI2 agonist activity | activation, % at 5 µM | EBI2-expressing cells, agonist mode, luminescence, 60 min; 0% vehicle, 100% 7α,25-dihydroxycholesterol control | shares compounds with EBI2 antag | 2,400 tested, under 10 active;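 active = activation of at least 50%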
bGal cs = inhibits E. coli beta-galactosidase, counter-screen for EBI2 antagonists | shares compounds with EBI2 antag | purified beta-galactosidase, luminescent Galacton Star, 15 min | inhibition, % at 5 µM | actives 1% (n = 2,400) | AID 652176;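 active = replicate-average signal at least 3 plate SD below neutral wells, shown as high inhibition, flagging enzyme-inhibiting false positives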;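 also: higher means stronger loss of beta-gal luminescence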
A number is an active result. A selection: hits, their analogues and other compounds. The true share with any hit is near 1.8%.

Results for C/C(=N\NC(=O)c1cc(-c2cccs2)nc2ccccc12)c1ccccn1 ?
APJ agonist: inactive; Beta2AR agonist: inactive; APJ antag: inactive; CXCR6 block: 44.7; CCR6 antag: inactive; EBI2 antag: 66.0; CXCR6 confirm: 44.0; EBI2 conf: inactive; EBI2 ag: inactive; bGal cs: inactive

What do the screens show for `NC(=S)N=Nc1c(O)n(CCCl)c2ccc(Br)cc12`?
APJ agonist: inactive; Beta2AR agonist: inactive; APJ antag: inactive; CXCR6 block: inactive; CCR6 antag: inactive; EBI2 antag: inactive

How did Cc1ccc(NC(=S)NNc2ncc(C(F)(F)F)cc2Cl)cc1 do in these assays?
APJ agonist: inactive; Beta2AR agonist: inactive; APJ antag: inactive; CXCR6 block: 77.5; CCR6 antag: 90.4; EBI2 antag: 42.3; CXCR6 confirm: 58.2; EBI2 conf: inactive; EBI2 ag: inactive; bGal cs: inactive

Results for Oc1ccc(Cl)c2cccnc12 ?
Beta2AR agonist: inactive; CXCR6 block: 42.7; CCR6 antag: 65.7; EBI2 antag: inactive; CXCR6 confirm: 60.2

How did CCN1CCN(S(=O)(=O)c2ccc(Cl)c(C(=O)NCc3nc4ccccc4[nH]3)c2)CC1 do in these assays?
APJ agonist: inactive; Beta2AR agonist: inactive; APJ antag: inactive; CXCR6 block: inactive; CCR6 antag: inactive; EBI2 antag: inactive

What do the screens show for `COc1cccc2cc(C(=O)Nc3ccc(F)cc3)c(=Nc3ccc(C(=O)O)cc3)oc12`?
APJ agonist: inactive; Beta2AR agonist: inactive; APJ antag: inactive; CXCR6 block: 48.9; CCR6 antag: 80.5; EBI2 antag: inactive; CXCR6 confirm: inactive

What do the screens show for `CN(C(=O)CSCC(=O)Nc1ccc(Cl)cc1)C1CCCCC1`?
APJ agonist: inactive; Beta2AR agonist: inactive; APJ antag: inactive; CXCR6 block: inactive; CCR6 antag: inactive; EBI2 antag: inactive

Results for CCC(CC)C(=O)N(C)c1c(C)nc2c(OCc3ccc(Cl)cc3Cl)cccn12 ?
CXCR6 block: 50.8; EBI2 antag: 47.3; CXCR6 confirm: inactive; EBI2 conf: inactive; EBI2 ag: inactive; bGal cs: inactive

What do the screens show for `CCCCCCN(C(=O)CCCCCN1C(=O)NC(c2ccc(-c3ccccc3)cc2)C(C(=O)OCc2ccccc2)=C1C)C(C(=O)NCCCC)c1ccc(O)c(C(=O)OC)c1` (centres undefined)?
APJ agonist: inactive; APJ antag: inactive

What do the screens show for `COc1ccc(C(C)(O)c2nc(-c3ccccc3OC)cs2)cc1` (centres undefined)?
CXCR6 block: inactive; EBI2 antag: inactive

Results for Cc1n[nH]c(=S)n(NC(=O)CC(=O)Nn2c(=S)[nH]nc(C)c2=O)c1=O ?
APJ agonist: inactive; Beta2AR agonist: inactive; APJ antag: inactive; CXCR6 block: 103.1; EBI2 antag: 44.4; CXCR6 confirm: 115.0; EBI2 conf: inactive; EBI2 ag: inactive; bGal cs: 17.0

What do the screens show for `CN1CCC(N(C)S(=O)(=O)c2ccc(NC(=O)COc3ccc(Cl)cc3)cc2)CC1`?
APJ agonist: inactive; Beta2AR agonist: inactive; APJ antag: inactive; CXCR6 block: inactive; CCR6 antag: inactive; EBI2 antag: 54; EBI2 conf: inactive; EBI2 ag: inactive; bGal cs: inactive

How did C/C(=N\Nc1nc2ccccc2[nH]1)c1ccccn1 do in these assays?
APJ agonist: inactive; Beta2AR agonist: inactive; APJ antag: inactive; CXCR6 block: 41.7; EBI2 antag: inactive; CXCR6 confirm: 70.0

How did O=C(Nc1cc(S(=O)(=O)N2CCOCC2)ccc1N1CCCCC1)c1ccccc1 do in these assays?
APJ agonist: inactive; Beta2AR agonist: inactive; APJ antag: inactive; CXCR6 block: inactive; CCR6 antag: inactive; EBI2 antag: inactive

How did COc1ccccc1C(=O)N1CCN(C(=O)c2oc3ccc(C)cc3c2C)CC1 do in these assays?
APJ agonist: inactive; Beta2AR agonist: inactive; APJ antag: inactive; CXCR6 block: inactive; CCR6 antag: inactive; EBI2 antag: 64.5; EBI2 conf: inactive; EBI2 ag: inactive; bGal cs: inactive

How did CCCNC(=O)C1(C)CCN(Cc2ccc(OC)c3ccccc23)C1 (centres undefined) do in these assays?
CXCR6 block: inactive; EBI2 antag: inactive

How did CCOc1ccc(NC(=O)CN(C)C(=O)c2cn3ccccc3n2)cc1OCC do in these assays?
APJ agonist: inactive; Beta2AR agonist: inactive; APJ antag: inactive; CXCR6 block: inactive; CCR6 antag: inactive; EBI2 antag: inactive

Results for Cc1ccc(C(=O)CCS(=O)(=O)c2ccc(Br)cc2)cc1 ?
APJ agonist: inactive; Beta2AR agonist: inactive; APJ antag: inactive; CXCR6 block: inactive; CCR6 antag: inactive; EBI2 antag: inactive

What do the screens show for `O=C(NN1C(=O)/C(=C/c2cccs2)SC1=S)c1cccnc1`?
APJ agonist: inactive; Beta2AR agonist: inactive; APJ antag: inactive; CXCR6 block: inactive; CCR6 antag: inactive; EBI2 antag: inactive

Results for O=[N+]([O-])c1ccc(N/N=C/c2sc(N3CCOCC3)nc2-c2ccccc2)c(S(=O)(=O)Nc2ccc(Cl)cc2)c1 ?
Beta2AR agonist: inactive; CXCR6 block: 51.7; CCR6 antag: 83.0; EBI2 antag: 51.5; CXCR6 confirm: 61.6; EBI2 conf: inactive; EBI2 ag: inactive; bGal cs: inactive

Results for CN(CCc1ccccc1)C(=O)c1cccc(NC(=O)Cc2cccc(NC(=O)C3CCN(C(=O)c4ccccc4)CC3)c2)c1 ?
Beta2AR agonist: inactive; CXCR6 block: inactive; CCR6 antag: inactive; EBI2 antag: inactive

How did Cn1c(C(=O)N2CCN(c3ccccc3)CC2)cc2cc(Cl)ccc21 do in these assays?
APJ agonist: inactive; Beta2AR agonist: inactive; APJ antag: inactive; CXCR6 block: inactive; CCR6 antag: inactive; EBI2 antag: 44; EBI2 conf: inactive; EBI2 ag: inactive; bGal cs: inactive

How did COc1ccc(C(=O)N/N=C(\C)c2ccccn2)cc1OC do in these assays?
APJ agonist: inactive; Beta2AR agonist: inactive; APJ antag: 75.5; CXCR6 block: 50.8; CCR6 antag: 74.8; EBI2 antag: 58.0; CXCR6 confirm: 69.4; EBI2 conf: 83.9; EBI2 ag: inactive; bGal cs: inactive
